Bioassay records: PubChem BioAssay, several laboratories
Hits are enriched below; roughly 2.1% of the tested compounds scored in any of these assays.
STEP block: inhibitors of human striatal-enriched phosphatase STEP | 360,000 compounds, 0.25% hits | recombinant STEP, OMFP fluorogenic substrate, fluorescence | AID 588621 | P54829 | inhibition, % at 20 µM;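 active = inhibition at 20 µM, scaled per plate between control wells, above about 37%, limit read from the data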;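 note: 0% = DMSO with enzyme and substrate and 100% = substrate only without enzyme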
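Test system: STEP tyrosine phosphatase / Reagent: OMFP at 25 µM / Doses: 20 µM, 1% DMSO / Read-out: percent inhibition scaled to no-enzyme and uninhibited-enzyme controls, plate-pattern corrected / Detection: FITC-channel fluorescence of OMFP product / Medium: Bis-Tris buffer pH 6.0, 2.5 mM DTT, 0.005% Tween 20 / Schedule: 20 min at room temperature, dark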
GRK2 aptamer HTS: blocks RNA aptamer binding to human GRK2; bead flow cytometry, FAM-aptamer displacement from GRK2; inhibition of aptamer binding, % at 10 µM; 330,000 compounds, 0.59% hits; AID 488847;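 active = inhibition of aptamer binding above 40%, roughly 3 SD of noise, on plates passing a quality check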;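 note: median bead fluorescence of bound FAM aptamer so fluorescent compounds give negative values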
SUMO1 PPI mod: alters human SUMO1 binding to SIM partners | AID 602429 | SUMO1 binding to a labelled peptide, TR-FRET, 1 h | inhibition, % at 20 µM | 360,000 compounds, 0.33% hits; in the data active = inhibition above about 37%
Target sequence (P63165 whole entry, looked up): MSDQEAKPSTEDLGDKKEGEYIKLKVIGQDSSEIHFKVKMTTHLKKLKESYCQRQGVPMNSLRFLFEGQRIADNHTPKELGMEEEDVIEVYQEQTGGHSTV
DNMT1 block: inhibitors of human DNMT1; P26358; DNMT1 molecular beacon, Hinp1I cleavage, fluorescence; inhibition (reported as % activation of signal), % at 10 µM; 360,000 compounds, 0.83% hits; AID 588458; in the data active = inhibition above about 50%
Scp-1 inhibitor: Scp-1 (human) phosphatase inhibition; Q9GZU7; Recombinant Scp1, phosphopeptide, malachite green phosphate absorbance; inhibition, % at 20 µM; 340,000 compounds, 0.88% hits; AID 493091;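 active = inhibition above about 50% at 20 µM, limit read from the data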;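 note: plate controls were DMSO wells with enzyme for no effect and wells lacking enzyme for full effect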
Target sequence (Q9GZU7 76-261 limits assumed): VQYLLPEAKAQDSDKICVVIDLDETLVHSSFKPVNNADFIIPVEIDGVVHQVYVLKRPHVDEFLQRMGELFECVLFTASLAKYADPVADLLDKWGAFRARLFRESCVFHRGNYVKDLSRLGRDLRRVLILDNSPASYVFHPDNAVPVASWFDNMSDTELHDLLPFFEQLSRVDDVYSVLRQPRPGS
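System: truncated SCP-1 phosphatase (76-261aa); medium: Tris acetate buffer pH 5.5 with MgCl2 and Tween-20; incubation: 45 min room-temperature reaction, 5 min colour, 30 min stabiliser; compound: single 20 µM dose, 1% DMSO; reagent: Phosphorylated 17-residue peptide substrate; read-out: % inhibition at 20 µM; technique: colorimetric free-phosphate detection, absorbance 630 nm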
LMPTP inh: LMPTP (human) inhibition; P24666; 360,000 compounds, 0.22% hits; inhibition, % at 20 µM; AID 651560; recombinant LMPTP-A, OMFP fluorogenic substrate, fluorescence intensity;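 active = compounds that cut the enzyme signal by at least half of the control window in the single-dose screen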;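 note: plate controls were DMSO wells with enzyme plus substrate for no effect and substrate without enzyme for full effect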
Target sequence (P24666 whole entry, looked up): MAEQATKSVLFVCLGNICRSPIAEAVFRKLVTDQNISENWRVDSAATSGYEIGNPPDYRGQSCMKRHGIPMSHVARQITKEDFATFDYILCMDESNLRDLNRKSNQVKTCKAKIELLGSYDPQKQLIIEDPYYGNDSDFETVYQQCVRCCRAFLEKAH
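material = LMPTP-A | quantity = 0.625 nM enzyme | reagent = OMFP substrate, 400 µM final | buffer or medium = Bis-Tris pH 6.0, DTT, detergent | detection = endpoint fluorescence intensity from OMFP dephosphorylation | dosing = single 20 µM dose | read-out basis = % inhibition relative to no-enzyme and uninhibited control wells | control set = no-enzyme and uninhibited controls | timing = 50 min at room temperature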
DNMT1 interf DR: shows spectral interference in the DNMT1 beacon assay; AID 602382; molecular beacon fluorescence, spectral interference counter-screen; shares compounds with DNMT1 block; IC50, µM; 200 tested, under 10 active; call rule not given here
DNMT1 inh conf: DNMT1 inhibition confirmation, single concentration. DNMT1 molecular beacon HinP1I cleavage, fluorescence. 2,300 compounds, 8% hits. AID 602385. shares compounds with DNMT1 block. inhibition, % at 10 µM;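 active = average inhibition of at least 30% in the single-concentration confirmation test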
Beacon interf: counter-screen for DNMT1 inhibitors: spectral interference; shares compounds with DNMT1 block; DNMT1 molecular beacon spectral interference counterscreen, fluorescence 485/520; activation (fluorescence interference), % at 10 µM; 2,300 compounds, 1% hits; AID 602387;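 active = activation of at least 30% at 10 µM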;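 note: DNMT1 catalytic domain with a HinP1I cleavage step and a FAM/dabcyl DNA beacon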
Active calls of the source: *; . = no result given.

SMILES	STEP block	GRK2 aptamer HTS	SUMO1 PPI mod	DNMT1 block	Scp-1 inhibitor	LMPTP inh	DNMT1 inh conf	Beacon interf	others
Cc1nc(-c2ccccc2)sc1C(=O)NS(=O)(=O)c1ccc(CN2CCN(c3ccccc3)CC2)cc1	.	.	22	.	.	0	.	.
O=C(O)CSc1cc(C(=O)c2ccccc2O)cn2c(=O)c3c4c(sc3nc12)CCCC4	96*	.	35	73*	66*	34	61*	0	DNMT1 interf DR=>99
Cc1cc(Br)cn2c(Cc3ccsc3)c(-c3ccco3)nc12	1	.	8	52*	.	6	3	2
COCCNC(=O)C1(C)CCCN(C(=O)c2ccc(-c3ccccc3)cc2)C1 (stereo not given)	0	.	6	5	.	-1	.	.
OCCN(Cc1ccccn1)Cc1ccccn1	3	.	-4	-4	.	0	.	.
CC(C)C[C@H]1CN(CCCC[C@@H]2CNC(=O)C(=O)N2CCc2ccccc2)C(=O)C(=O)N1CCc1ccccc1	.	.	4	.	.	0	.	.
O=C(COc1ccc(/C=N/NC(=O)c2cc3ccccc3o2)cc1Br)Nc1ccccc1	64*	16	-1	64*	83*	29	-3	-9
CN(C(=O)C1Cc2c(-c3ccccc3Oc3ccccc3)ccnc2O1)c1ccccc1 (stereo not given)	-2	.	5	76*	.	9	4	10
COc1ccc([C@H]2C[C@H](O)[C@@H](n3cc(COC(=O)c4ccccc4)nn3)CN2CC2CCCCC2)cc1	0	.	2	-18	.	2	.	.
O=C(c1cccs1)N1C[C@@H](O)[C@H](n2cc(-c3ccc(F)cc3)nn2)C[C@@H]1c1ccccc1	0	.	1	-1	.	1	.	.
COc1ccc(NC(=O)c2cc(C3CCCCN3C(=O)CCCc3ccccc3)on2)c(C)c1 (stereo not given)	2	.	2	-9	.	2	.	.
CCOc1ccc2nc(N3C(=O)/C(=C/c4ccc(Cl)cc4)NC3=S)sc2c1	4	.	79*	94*	55*	39	16	-2
C#CCn1c(=NC(=O)c2cccs2)sc2cccc(OC)c21	2	5	-5	58*	17	11	3	33*
O=C(COC(=O)Cc1ccsc1)NCc1ccccc1	23	1	5	74*	2	-2	3	4
CCCCN(C)CCn1c(=S)[nH]c2ncccc2c1=O	5	1	-2	94*	-2	-3	0	-1
O=C(Cn1c(=O)oc2ccccc21)Nc1nc(-c2ccc(Br)cc2)cs1	1	0	-3	44	0	0	-1	0
OC[C@@H]1CN(Cc2ccc(-c3ccccc3)cc2)C[C@H](n2cnc3c(NCc4ccco4)ncnc32)O1	-2	.	-6	-5	.	4	.	.
O=C(C[C@H]1C/C=C\C[C@H](NC(=O)OCC2c3ccccc3-c3ccccc32)C(=O)O[C@H](c2ccccc2)CNC1=O)N[C@H](CO)Cc1ccccc1	-1	0	-2	57*	2	-1	6	-4
Cc1ccc(OCC(=O)Nc2nnc(S(=O)(=O)N3CCC(C)CC3)s2)cc1	2	8	3	58*	3	7	-1	-3
O=C1c2ccccc2C(c2nnnn2-c2ccc3c(c2)OCCO3)N1CCc1ccccc1F (stereo not given)	.	.	1	.	.	-1	.	.
C=CC[C@@H](CC(=O)N[C@@H](CO)Cc1ccccc1)C(=O)NC[C@@H](OC(=O)[C@@H](CC=C)Cc1ccc(F)cc1)c1ccccc1	1	5	3	66*	1	-5	2	4
